Assays:
[1] = Lipophilicity by octanol water distribution coefficient; type: physicochemical
Rattus norvegicus [2] = assay: In vivo effective dose required for 50% stimulation of GH release in anesthetized rat model.; type: functional
Outline: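 Anesthetized Wistar rats given compound iv, with GH release as read-out. ED50 (mg/kg) is the average of triplicate experiments.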

[3] = Plasma clearance was determined in canine following intravenous (iv) administration of drug (1 mg/kg).; type: ADME, organism-based, Canis lupus familiaris; conditions: dog
Outline: (§1)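 Male beagle dogs given 1 mg/kg intravenously. Plasma sampling gave clearance, volume of distribution and elimination half-life, with half-life calculated over 0–8 h.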

[4] = target: Growth hormone secretagogue receptor type 1 (Homo sapiens, UniProt Q92847); assay: In vitro binding affinity against human type 1a growth hormone secretagogue receptor (hGHS-R1a), using [125I]ghrelin as radioligand.
Growth hormone secretagogue receptor type 1, sequence (Q92847 whole entry): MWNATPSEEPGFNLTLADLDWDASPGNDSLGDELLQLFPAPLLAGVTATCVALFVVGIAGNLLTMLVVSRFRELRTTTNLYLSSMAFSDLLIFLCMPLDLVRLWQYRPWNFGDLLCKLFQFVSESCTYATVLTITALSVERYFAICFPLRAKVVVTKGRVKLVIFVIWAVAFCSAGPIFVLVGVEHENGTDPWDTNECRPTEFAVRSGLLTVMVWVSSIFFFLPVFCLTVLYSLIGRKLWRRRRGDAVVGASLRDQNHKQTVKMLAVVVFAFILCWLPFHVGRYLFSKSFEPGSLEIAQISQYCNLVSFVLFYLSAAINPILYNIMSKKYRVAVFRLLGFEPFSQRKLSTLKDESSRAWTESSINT
Outline: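 Competitive displacement of [125I]-ghrelin from membranes of HEK293 cells over-expressing hGHS-R1a. Ki values are the average of duplicate experiments.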

[5] = Plasma elimination half-life (08 h) was determined in canine following intravenous (iv) administration (1 mg/kg).; type: ADME, organism-based, Canis lupus familiaris; conditions: dog; outline: as §1
Rattus norvegicus [6] = species on record: Rattus norvegicus; assay: In vitro effective concentration required for 50% stimulation of GH release in rat pituitary cell cultures.; type: functional; conditions: Pituitary gland cell
Outline: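 Rat pituitary cell cultures exposed to compound. Released GH was quantified by rat-specific double-antibody radioimmunoassay. EC50 is the average of triplicate experiments.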

[7] = Volume of distribution was determined in canine following intravenous (iv) administration of drug (1 mg/kg).; type: ADME, organism-based, Canis lupus familiaris; conditions: dog, in vivo; outline: as §1
[8] = Maximum plasma concentration at a 1 mg/kg oral dose in female Sprague-Dawley rats; type: ADME, organism-based; parameters: dose 1 mg/kg, route oral; conditions: rat
Outline: (§2)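 Female Sprague–Dawley rats dosed orally at 1 mgA/kg (free base equivalents). Plasma concentration–time profile gave Cmax, Tmax and apparent oral t1/2.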

[9] = Time taken by the compound to achieve maximum plasma concentration at a 1 mg/kg oral dose in male and female Beagle dogs.; type: ADME, organism-based, Canis lupus familiaris; parameters: dose 1 mg/kg, route oral; conditions: both, dog
Outline: (§3)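 Male and female beagle dogs given a single 1 mgA/kg oral dose (free base equivalents). Plasma profile gave Cmax, Tmax and apparent oral t1/2.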

[10] = Time taken by the compound to achieve maximum plasma concentration at a 1 mg/kg oral dose in female Sprague-Dawley rats; type: ADME, organism-based; parameters: dose 1 mg/kg, route oral; conditions: rat; outline: as §2
[11] = (§4) Oral half life was determined; type: ADME, organism-based; conditions: rat, in vivo; outline: as §2
[12] = Plasma elimination half-life was determined in female Sprague-Dawley rats following intravenous (iv) administration of drug (1 mg/kg).; type: ADME, organism-based; conditions: rat
Outline: (§5)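 Female Sprague–Dawley rats given a 1 mgA/kg (free base equivalents) iv dose. Plasma drug levels gave mean Vd, CL and t1/2.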

[13] = Volume of distribution was determined in female Sprague-Dawley rats following intravenous (iv) administration of drug (1 mg/kg).; type: ADME, organism-based; conditions: rat, in vivo; outline: as §5
[14] = Plasma clearance was determined in female Sprague-Dawley rats following intravenous (iv) administration of drug (1 mg/kg).; type: ADME, organism-based; conditions: rat; outline: as §5
[15] = (§6) Bioavailability; type: ADME, organism-based, Canis lupus familiaris; conditions: dog, in vivo
Outline: (§7)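 Bioavailability of the free base from a 1 mgA/kg oral dose compared with a 1 mgA/kg iv dose. Measured in female Sprague–Dawley rats and in male and female beagle dogs.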

[16] = as §6; type: ADME, organism-based; conditions: rat, in vivo; outline: as §7
[17] = Maximum plasma concentration at a 1 mg/kg oral dose in male and female Beagle dogs.; type: ADME, organism-based, Canis lupus familiaris; parameters: dose 1 mg/kg, route oral; conditions: both, dog; outline: as §3
[18] = as §4; type: ADME, organism-based, Canis lupus familiaris; conditions: dog, in vivo; outline: as §2

logD [1]	clearance [3] [mL/min/kg]	Ki [4] [nM]	half-life [5] [h]	EC50 (Rattus norvegicus [6]) [nM]	Vd [7] [L/kg]	Cmax [8] [ng/mL]	Tmax [9] [h]	Tmax [10] [h]	half-life [11] [h]	half-life [12] [h]	Vd [13] [L/kg]	clearance [14] [mL/min/kg]	bioavailability [15] [%]	bioavailability [16] [%]	Cmax [17] [ng/mL]	half-life [18] [h]	SMILES	ED50 (Rattus norvegicus [2]) [mg/kg]
2.9	19	0.34	3.9	4	5.9												CC(C)(N)C(=O)N[C@H](COCc1ccc(F)c(F)c1)C(=O)N1CCC2=NN(C(C)(C)C)C(=O)C2(Cc2ccccc2)C1 (stereo not given in full)	> 10
2.9	13		2.5		2.2												CC(C)(N)C(=O)N[C@H](COCc1ccccc1)C(=O)N1CCC2=NN(C(C)(C)C)C(=O)C2(Cc2ccccc2)C1 (stereo not given in full)	
3	13	0.45	4.7	2	5.1												CC(C)(N)C(=O)N[C@H](COCc1ccc(F)c(F)c1)C(=O)N1CCC2=NN(CC(F)(F)F)C(=O)C2(Cc2ccccc2)C1 (stereo not given in full)	> 10
1.7	19	7	1.3	3	2												CN1N=C2CCN(C(=O)[C@@H](COCc3ccccc3)NC(=O)C(C)(C)N)C[C@@]2(Cc2ccccc2)C1=O [CAPROMORELIN]	0.05
1.6	5.3	5	3.7	3	1.5	88	1.3	0.25	3.9	1.9	4.9	46	77	59	260	4.2	CC(C)(N)C(=O)N[C@H](COCc1ccc(F)cc1F)C(=O)N1CCC2=NN(CC(F)(F)F)C(=O)[C@]2(Cc2ccccn2)C1	0.1
1.7	17	18	2.7	10	3.5												CN1N=C2CCN(C(=O)[C@@H](COCc3ccc(F)c(F)c3)NC(=O)C(C)(C)N)CC2(Cc2ccccc2)C1=O (stereo not given in full)	0.3
